From ChEMBL document CHEMBL1240366, “Blockade of X4-tropic HIV-1 cellular entry by GSK812397, a potent noncompetitive CXCR4 receptor antagonist” (Antimicrob Agents Chemother, 2010)

What was measured:
[1] = test system: Human immunodeficiency virus 1; test: Antiviral activity against HIV1 3B infected in human HOS cells after 72 hrs by luminescence assay; format: functional, organism-based; settings: Human immunodeficiency virus 1, 3B
How it was run: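 HOS cells express hCXCR4, hCCR5 and hCD4 plus an HIV-1 LTR-luciferase reporter. 6,000 cells/well were plated in DMEM with 2% FCS and grown overnight, then pre-incubated with compound for 1 h. Virus pre-mixed with compound was added, and cells were incubated 72 h at 37°C. Read-out was luciferase luminescence. IC50 from a four-parameter logistic fit.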

HOS = test: Cytotoxicity against human HOS cells infected with HIV1 3B after 72 hrs by celltiter glow assay; format: cell-based
[2] = test system: Human immunodeficiency virus 1; test: Antiviral activity against HIV1 3B infected in human HOS cells after 72 hrs by luminescence assay in presence of 45 mg/ml human serum albumin; format: functional, organism-based; settings: Human immunodeficiency virus 1, 3B
How it was run: (§1)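 HOS LTR-luciferase viral assay (1 h compound pre-incubation, virus plus compound, 72 h, 37°C, luminescence) run with human serum albumin (45 mg/ml) with or without α-acid glycoprotein (1 mg/ml). Protein-free IC50 served as baseline for fold shift.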

[3] = test system: Human immunodeficiency virus 1; test: Antiviral activity against HIV1 3B infected in human HOS cells after 72 hrs by luminescence assay in presence of alpha-acid glycoprotein and human serum albumin; format: functional, organism-based; settings: Human immunodeficiency virus 1, 3B; how it was run: as §1
Cytochrome P450 2C19 = Cytochrome P450 2C19 (Homo sapiens, UniProt P33261); test: Inhibition of CYP2C19 up to 30 uM; format: ADME
Cytochrome P450 1A2 = biological target: T1, Cytochrome P450 1A2 (Homo sapiens, UniProt P05177); test: Inhibition of CYP1A2 up to 30 uM; format: ADME
T1 sequence (P05177 whole entry): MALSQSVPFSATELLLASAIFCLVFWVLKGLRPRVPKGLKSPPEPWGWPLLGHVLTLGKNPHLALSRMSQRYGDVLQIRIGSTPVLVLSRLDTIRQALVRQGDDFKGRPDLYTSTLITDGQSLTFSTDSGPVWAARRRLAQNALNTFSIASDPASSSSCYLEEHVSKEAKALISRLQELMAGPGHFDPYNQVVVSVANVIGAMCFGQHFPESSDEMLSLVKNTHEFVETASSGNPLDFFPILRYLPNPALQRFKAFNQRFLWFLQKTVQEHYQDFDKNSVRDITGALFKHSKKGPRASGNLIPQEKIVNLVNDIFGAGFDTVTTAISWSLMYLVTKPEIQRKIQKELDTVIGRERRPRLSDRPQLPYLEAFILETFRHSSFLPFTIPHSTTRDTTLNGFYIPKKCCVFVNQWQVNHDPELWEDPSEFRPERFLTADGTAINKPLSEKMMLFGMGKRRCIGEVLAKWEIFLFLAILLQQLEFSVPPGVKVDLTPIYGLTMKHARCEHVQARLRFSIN

[4] = Clearance in rat at 1 mg/kg, iv administered as single dose after 24 hrs by liquid chromatography-mass spectroscopy; format: ADME, organism-based; design: dose 1 mg/kg, route intravenous; settings: in vivo
How it was run: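 Single intravenous dose of 1 mg/kg. Plasma was sampled at serial times over 24 h and measured by LC-MS/MS. Clearance was derived by pharmacokinetic analysis.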

[5] = Volume of distribution at steady state in mouse at 1 mg/kg, iv administered as single dose after 24 hrs by liquid chromatography-mass spectroscopy; format: ADME, organism-based; design: dose 1 mg/kg, route intravenous; settings: in vivo, read-out: Vdss
[6] = Volume of distribution at steady state in monkey at 1 mg/kg, iv administered as single dose after 24 hrs by liquid chromatography-mass spectroscopy; format: ADME, organism-based, Macaca mulatta; design: dose 1 mg/kg, route intravenous; settings: rhesus monkey, in vivo, read-out: Vdss
[7] = Half life in dog at 3 mg/kg, po administered as single dose by liquid chromatography-mass spectroscopy; format: ADME, organism-based, Canis lupus familiaris; design: dose 3 mg/kg, route oral; settings: in vivo
How it was run: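 Single oral dose of 3 mg/kg. Plasma was sampled at serial times over 24 h and measured by LC-MS/MS. Half-life was derived by pharmacokinetic analysis.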

[8] = biological target: Angiotensin-converting enzyme (Homo sapiens, UniProt P12821); test: Inhibition of ACE
[9] = biological target: Voltage-gated inwardly rectifying potassium channel KCNH2 (Homo sapiens, UniProt Q12809); test: Inhibition of human ERG up to 10 uM
Cytochrome P450 2D6 = Cytochrome P450 2D6 (Homo sapiens, UniProt P10635); test: Inhibition of CYP2D6 up to 30 uM; format: ADME
Cytochrome P450 3A4 = Cytochrome P450 3A4 (Homo sapiens, UniProt P08684); test: Inhibition of CYP3A4 up to 30 uM; format: ADME
[10] = test system: Human immunodeficiency virus 1; test: Antiviral activity against HIV1 isolate 05-121786 assessed as inhibition of viral replication after 7 days by scintillation counting; format: functional, organism-based; settings: Human immunodeficiency virus 1, isolate 05-121786, 168 h
[11] = test system: Human immunodeficiency virus 1; test: Antiviral activity against HIV1 isolate 05-121789 assessed as inhibition of viral replication after 7 days by scintillation counting; format: functional, organism-based; settings: Human immunodeficiency virus 1, isolate 05-121789, 168 h
[12] = test system: Human immunodeficiency virus 1; test: Antiviral activity against HIV1 isolate 05-121797 assessed as inhibition of viral replication after 7 days by scintillation counting; format: functional, organism-based; settings: Human immunodeficiency virus 1, isolate 05-121797, 168 h
[13] = test system: Human immunodeficiency virus 1; test: Antiviral activity against HIV1 isolate 05-121772 assessed as inhibition of viral replication after 7 days by scintillation counting; format: functional, organism-based; settings: Human immunodeficiency virus 1, isolate 05-121772, 168 h
[14] = test system: Human immunodeficiency virus 1; test: Antiviral activity against HIV1 isolate 05-121775 assessed as inhibition of viral replication after 7 days by scintillation counting; format: functional, organism-based; settings: Human immunodeficiency virus 1, isolate 05-121775, 168 h
[15] = test system: Human immunodeficiency virus 1; test: Antiviral activity against HIV1 isolate 05-121776 assessed as inhibition of viral replication after 7 days by scintillation counting; format: functional, organism-based; settings: Human immunodeficiency virus 1, isolate 05-121776, 168 h
[16] = test system: Human immunodeficiency virus 1; test: Antiviral activity against HIV1 isolate 05-121777 assessed as inhibition of viral replication after 7 days by scintillation counting; format: functional, organism-based; settings: Human immunodeficiency virus 1, isolate 05-121777, 168 h
[17] = test system: Human immunodeficiency virus 1; test: Antiviral activity against HIV1 isolate 05-121778 assessed as inhibition of viral replication after 7 days by scintillation counting; format: functional, organism-based; settings: Human immunodeficiency virus 1, isolate 05-121778, 168 h
[18] = test system: Human immunodeficiency virus 1; test: Antiviral activity against HIV1 isolate 05-121779 assessed as inhibition of viral replication after 7 days by scintillation counting; format: functional, organism-based; settings: Human immunodeficiency virus 1, isolate 05-121779, 168 h
[19] = test system: Human immunodeficiency virus 1; test: Antiviral activity against HIV1 isolate 05-121787 assessed as inhibition of viral replication after 7 days by scintillation counting; format: functional, organism-based; settings: Human immunodeficiency virus 1, isolate 05-121787, 168 h
[20] = test system: Human immunodeficiency virus 1; test: Antiviral activity against HIV1 isolate 05-121794 assessed as inhibition of viral replication after 7 days by scintillation counting; format: functional, organism-based; settings: Human immunodeficiency virus 1, isolate 05-121794, 168 h
[21] = test system: Human immunodeficiency virus 1; test: Antiviral activity against HIV1 isolate 05-121795 assessed as inhibition of viral replication after 7 days by scintillation counting; format: functional, organism-based; settings: Human immunodeficiency virus 1, isolate 05-121795, 168 h
[22] = test system: Human immunodeficiency virus 1; test: Antiviral activity against HIV1 isolate 05-121802 assessed as inhibition of viral replication after 7 days by scintillation counting; format: functional, organism-based; settings: Human immunodeficiency virus 1, isolate 05-121802, 168 h
PBMC = test: Cytotoxicity against human PBMC infected with HIV1 3B after 96 hrs by celltiter glow assay

Sequence of Cytochrome P450 2D6 (P10635 whole entry): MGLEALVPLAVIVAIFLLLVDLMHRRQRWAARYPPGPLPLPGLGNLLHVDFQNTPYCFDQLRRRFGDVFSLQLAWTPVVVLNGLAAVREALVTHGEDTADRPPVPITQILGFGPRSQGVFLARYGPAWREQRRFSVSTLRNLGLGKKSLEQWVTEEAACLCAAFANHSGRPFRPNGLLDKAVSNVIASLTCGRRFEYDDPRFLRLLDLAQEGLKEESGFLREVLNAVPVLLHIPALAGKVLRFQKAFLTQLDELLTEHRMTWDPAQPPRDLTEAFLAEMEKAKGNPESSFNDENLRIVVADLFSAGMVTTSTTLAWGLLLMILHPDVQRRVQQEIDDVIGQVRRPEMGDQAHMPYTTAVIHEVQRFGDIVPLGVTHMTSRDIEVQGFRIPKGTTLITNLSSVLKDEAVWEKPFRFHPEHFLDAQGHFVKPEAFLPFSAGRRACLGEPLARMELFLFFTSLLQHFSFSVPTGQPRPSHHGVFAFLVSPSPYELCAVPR
Sequence of Angiotensin-converting enzyme (P12821 whole entry): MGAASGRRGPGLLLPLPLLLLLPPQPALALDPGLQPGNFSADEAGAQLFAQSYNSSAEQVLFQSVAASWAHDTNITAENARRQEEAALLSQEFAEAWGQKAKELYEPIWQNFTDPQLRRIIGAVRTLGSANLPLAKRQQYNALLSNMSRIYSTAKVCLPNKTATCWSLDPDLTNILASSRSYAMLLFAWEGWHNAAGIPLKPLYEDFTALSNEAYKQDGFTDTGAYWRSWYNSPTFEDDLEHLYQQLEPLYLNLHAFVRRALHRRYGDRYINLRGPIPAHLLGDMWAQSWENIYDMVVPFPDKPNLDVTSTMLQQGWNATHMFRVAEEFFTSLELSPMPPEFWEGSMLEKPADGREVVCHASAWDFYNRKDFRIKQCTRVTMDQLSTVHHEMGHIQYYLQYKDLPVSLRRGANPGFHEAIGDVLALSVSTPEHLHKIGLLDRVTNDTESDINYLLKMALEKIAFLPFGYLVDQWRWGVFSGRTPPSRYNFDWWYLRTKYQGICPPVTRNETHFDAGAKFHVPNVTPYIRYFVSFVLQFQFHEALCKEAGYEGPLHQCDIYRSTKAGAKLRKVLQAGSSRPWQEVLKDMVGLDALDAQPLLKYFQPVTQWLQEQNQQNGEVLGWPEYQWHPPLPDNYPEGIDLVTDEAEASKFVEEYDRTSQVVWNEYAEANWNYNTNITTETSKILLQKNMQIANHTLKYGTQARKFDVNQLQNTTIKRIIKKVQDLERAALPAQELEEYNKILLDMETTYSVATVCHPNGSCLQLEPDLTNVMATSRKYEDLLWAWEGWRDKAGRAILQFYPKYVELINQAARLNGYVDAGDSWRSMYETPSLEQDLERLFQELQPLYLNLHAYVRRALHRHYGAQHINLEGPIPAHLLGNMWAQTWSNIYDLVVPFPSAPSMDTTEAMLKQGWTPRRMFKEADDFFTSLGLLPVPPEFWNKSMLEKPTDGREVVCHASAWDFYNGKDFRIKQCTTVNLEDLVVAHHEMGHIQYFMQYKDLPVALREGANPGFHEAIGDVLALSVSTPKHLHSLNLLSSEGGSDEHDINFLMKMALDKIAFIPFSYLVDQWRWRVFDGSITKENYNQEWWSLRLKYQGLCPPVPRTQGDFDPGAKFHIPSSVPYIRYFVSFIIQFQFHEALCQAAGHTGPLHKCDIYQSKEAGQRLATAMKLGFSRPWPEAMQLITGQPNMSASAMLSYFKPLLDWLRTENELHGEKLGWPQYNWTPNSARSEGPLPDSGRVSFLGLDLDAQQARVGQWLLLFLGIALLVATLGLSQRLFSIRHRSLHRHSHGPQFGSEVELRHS
Sequence of Cytochrome P450 3A4 (P08684 whole entry): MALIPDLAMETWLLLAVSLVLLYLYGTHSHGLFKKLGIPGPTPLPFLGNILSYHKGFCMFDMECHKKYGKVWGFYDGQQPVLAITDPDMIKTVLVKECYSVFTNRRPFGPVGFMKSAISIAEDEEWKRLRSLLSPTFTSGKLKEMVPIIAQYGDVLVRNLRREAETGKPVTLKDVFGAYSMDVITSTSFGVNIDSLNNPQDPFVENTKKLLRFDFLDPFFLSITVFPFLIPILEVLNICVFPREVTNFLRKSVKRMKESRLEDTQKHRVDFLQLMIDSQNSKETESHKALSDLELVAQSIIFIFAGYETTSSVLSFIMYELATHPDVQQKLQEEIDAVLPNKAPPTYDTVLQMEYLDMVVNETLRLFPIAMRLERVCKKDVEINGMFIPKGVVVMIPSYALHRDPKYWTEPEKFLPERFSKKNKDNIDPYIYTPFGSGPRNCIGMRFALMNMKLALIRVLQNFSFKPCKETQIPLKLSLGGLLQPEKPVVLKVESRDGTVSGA
Sequence of Voltage-gated inwardly rectifying potassium channel KCNH2 (Q12809 whole entry): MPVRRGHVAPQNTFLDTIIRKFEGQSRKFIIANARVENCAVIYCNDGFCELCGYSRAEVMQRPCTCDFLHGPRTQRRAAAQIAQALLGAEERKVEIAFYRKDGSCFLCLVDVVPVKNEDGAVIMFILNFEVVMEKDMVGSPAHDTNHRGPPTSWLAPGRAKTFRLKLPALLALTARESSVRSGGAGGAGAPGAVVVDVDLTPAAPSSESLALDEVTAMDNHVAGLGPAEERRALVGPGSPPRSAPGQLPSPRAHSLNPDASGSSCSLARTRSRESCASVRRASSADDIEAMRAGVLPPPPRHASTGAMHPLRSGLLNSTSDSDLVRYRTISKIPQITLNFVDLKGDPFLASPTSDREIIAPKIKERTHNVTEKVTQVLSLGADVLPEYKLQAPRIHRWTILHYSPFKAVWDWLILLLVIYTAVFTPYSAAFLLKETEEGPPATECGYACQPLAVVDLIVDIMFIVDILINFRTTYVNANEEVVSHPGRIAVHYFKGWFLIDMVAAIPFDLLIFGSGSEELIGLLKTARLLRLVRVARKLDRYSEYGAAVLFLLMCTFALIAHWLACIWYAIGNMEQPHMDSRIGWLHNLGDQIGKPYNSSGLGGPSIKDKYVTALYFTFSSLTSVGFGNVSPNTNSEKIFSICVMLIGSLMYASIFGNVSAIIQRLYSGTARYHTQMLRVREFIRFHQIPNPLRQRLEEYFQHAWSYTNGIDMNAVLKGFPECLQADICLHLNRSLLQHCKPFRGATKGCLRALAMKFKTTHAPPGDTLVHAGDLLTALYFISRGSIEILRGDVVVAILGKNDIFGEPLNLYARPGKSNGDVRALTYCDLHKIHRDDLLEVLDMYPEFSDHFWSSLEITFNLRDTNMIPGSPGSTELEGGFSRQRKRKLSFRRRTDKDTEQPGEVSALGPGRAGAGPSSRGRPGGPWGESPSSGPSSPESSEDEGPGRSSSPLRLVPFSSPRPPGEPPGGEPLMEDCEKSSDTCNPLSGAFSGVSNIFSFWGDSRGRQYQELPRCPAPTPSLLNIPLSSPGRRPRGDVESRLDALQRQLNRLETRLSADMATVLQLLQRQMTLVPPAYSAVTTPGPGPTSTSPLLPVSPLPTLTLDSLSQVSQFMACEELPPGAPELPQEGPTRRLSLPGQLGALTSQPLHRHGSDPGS
Sequence of Cytochrome P450 2C19 (P33261 whole entry): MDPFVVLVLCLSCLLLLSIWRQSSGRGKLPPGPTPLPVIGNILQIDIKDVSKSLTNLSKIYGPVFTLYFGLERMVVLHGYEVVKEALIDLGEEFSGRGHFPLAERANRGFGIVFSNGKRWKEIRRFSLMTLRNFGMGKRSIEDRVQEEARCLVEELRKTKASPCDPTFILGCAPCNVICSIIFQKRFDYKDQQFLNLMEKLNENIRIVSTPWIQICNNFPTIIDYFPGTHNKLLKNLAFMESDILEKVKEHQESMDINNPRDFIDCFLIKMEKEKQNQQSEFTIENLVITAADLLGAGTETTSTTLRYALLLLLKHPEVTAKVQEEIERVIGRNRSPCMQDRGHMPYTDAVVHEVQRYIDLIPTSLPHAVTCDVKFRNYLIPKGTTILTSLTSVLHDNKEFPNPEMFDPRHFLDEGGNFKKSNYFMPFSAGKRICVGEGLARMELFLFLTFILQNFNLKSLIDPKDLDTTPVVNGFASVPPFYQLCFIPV

## CN1CCN(c2cccc3nc(CN(C)[C@H]4CCCc5cccnc54)c(CO)n23)CC1
[1]
  IC50: 1.5 nM
HOS
  IC50: > 1000 nM
[2]
  IC50: 2.01 nM
[3]
  IC50: 3.14 nM
Cytochrome P450 2C19
  inhibition (INH): Not Active
Cytochrome P450 1A2
  inhibition (INH): Not Active
[4]
  clearance: 4.5 mL/min/kg
[5]
  Vd: 4.2 L/kg
[6]
  Vd: 5.9 L/kg
[7]
  half-life: > 12 h
[8]
  IC50: 193 nM
[9]
  inhibition (INH): Not Active
Cytochrome P450 2D6
  inhibition (INH): Not Active
Cytochrome P450 3A4
  inhibition (INH): Not Active
[10]
  IC50: 1 nM
[11]
  IC50: 1 nM
[12]
  IC50: 1 nM
[13]
  IC50: 1 nM
[14]
  IC50: 1 nM
[15]
  IC50: 1 nM
[16]
  IC50: 1 nM
[17]
  IC50: 1 nM
[18]
  IC50: 1 nM
[19]
  IC50: 1 nM
[20]
  IC50: 1 nM
[21]
  IC50: 1 nM
[22]
  IC50: 1 nM
PBMC
  IC50: > 1000 nM
